Screening results from PubChem BioAssay.
TRPC6 inhibitor – inhibitors of mouse TRPC6 channel; AID 2553; 310,000 compounds, 1.1% hits; Q61143; B-score at 10 µM; HEK293-TRPC6, membrane potential dye, ACh-evoked depolarization; active compounds read low;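 active means B-score under library mean minus 3 SD, initial fluorescence not abnormally high, positive integrated signal ratio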;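 further: B-score derived from integrated fluorescence ratio over the kinetic read; more negative B-score means stronger inhibition of depolarization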
TRPC4 block – inhibitors of mouse TRPC4 channel. Q9QUQ5. HEK293 TRPC4beta/mu-opioid, DAMGO-evoked Fluo4 calcium flux; active compounds read low. B-score at 10 µM. 300,000 compounds, 0.39% hits. AID 2247;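 active means B-score over 3 SD under the library average, no early fluorescence shift, positive overall ratio signal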
Target sequence (Q9QUQ5 whole entry, looked up): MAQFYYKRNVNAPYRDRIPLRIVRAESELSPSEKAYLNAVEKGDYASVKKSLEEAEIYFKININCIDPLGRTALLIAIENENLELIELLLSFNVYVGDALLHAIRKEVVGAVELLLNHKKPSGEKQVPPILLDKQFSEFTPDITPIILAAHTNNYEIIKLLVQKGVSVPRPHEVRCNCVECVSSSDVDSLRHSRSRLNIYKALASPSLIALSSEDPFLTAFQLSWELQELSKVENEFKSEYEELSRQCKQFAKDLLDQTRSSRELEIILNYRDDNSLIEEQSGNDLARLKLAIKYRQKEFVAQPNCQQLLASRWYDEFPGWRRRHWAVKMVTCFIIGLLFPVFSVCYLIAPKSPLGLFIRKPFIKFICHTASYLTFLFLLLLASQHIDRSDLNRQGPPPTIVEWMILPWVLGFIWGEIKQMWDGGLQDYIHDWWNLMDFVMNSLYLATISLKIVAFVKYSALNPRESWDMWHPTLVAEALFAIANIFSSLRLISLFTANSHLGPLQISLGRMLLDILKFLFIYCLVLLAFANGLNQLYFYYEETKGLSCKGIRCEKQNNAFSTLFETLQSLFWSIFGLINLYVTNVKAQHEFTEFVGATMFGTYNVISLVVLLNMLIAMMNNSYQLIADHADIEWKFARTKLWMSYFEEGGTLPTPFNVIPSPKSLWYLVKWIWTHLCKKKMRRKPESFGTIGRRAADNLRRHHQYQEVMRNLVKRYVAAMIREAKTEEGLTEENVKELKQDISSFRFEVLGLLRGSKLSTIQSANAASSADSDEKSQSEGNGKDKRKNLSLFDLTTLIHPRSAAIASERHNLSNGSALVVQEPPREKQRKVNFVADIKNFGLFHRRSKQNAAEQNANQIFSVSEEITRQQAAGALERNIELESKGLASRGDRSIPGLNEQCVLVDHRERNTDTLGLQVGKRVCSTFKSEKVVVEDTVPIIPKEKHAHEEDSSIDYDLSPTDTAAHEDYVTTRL
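test system = HEK293 cells with stable TRPC4beta plus mu-opioid receptor expression | detection = Fluo4 Ca2+ flux fluorescence | read-out = integrated fluorescence ratio relative to baseline, converted to per-well B score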
TRPC6 activator – mouse TRPC6 channel activation. HEK293-TRPC6 membrane potential dye fluorescence; active compounds read high. 310,000 compounds, 0.13% hits. AID 2550. Q61143. B-score at 10 µM;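 active means B-score of the integrated fluorescence ratio above library mean plus 3 SD, and starting fluorescence ratio within library mean plus 5 SD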;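 further: higher score means more depolarization so channel activation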
TRPC4 potent – TRPC4 (mouse) allosteric potentiation. Q9QUQ5. HEK293 TRPC4beta/mu-opioid, DAMGO EC20, Fluo-4 Ca2+ flux; active compounds read high. B-score at 10 µM. 310,000 compounds, 0.42% hits. AID 2227;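 active means B-score of calcium response area above 5 SD of library B-scores, with initial fluorescence ratio within 5 SD of library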
TRPC4 agonist – opens the mouse TRPC4 cation channel; 310,000 compounds, 0.49% hits; HEK293 TRPC4beta/mu-opioid, Fluo4 calcium fluorescence; active compounds read high; Q9QUQ5; B-score at 10 µM; AID 2237;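 active means B-score above 5 SD of library B-scores, and initial fluorescence ratio not above library mean plus 5 SD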;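 further: positive B-score marks a calcium rise read as TRPC4 activation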
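Material: TRPC4beta and mu-opioid receptor HEK293 stable cells | Incubation: 45 min room-temperature Fluo4 loading, 110 s read | Detection: Kinetic Fluo4 calcium fluorescence | Measure: Integrated baseline-normalised fluorescence ratio, converted to per-well B score | Benchmarks: Low control buffer alone, high control maximal DAMGO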
Each line names hits and unclear results; the compound was inactive in the other large screens. Compounds with a hit are over-represented: about 2.3% of the library has one in this group of screens.

CSc1nc(NCc2ccco2)c2c3c(sc2n1)CN(C)CC3	TRPC4 agonist 64 (no result: TRPC4 block)
CC(=O)c1ccc(S(=O)(=O)NCc2ccc(C(=O)NCC(c3ccccc3)N(C)C)cc2)cc1 (centres undefined)	TRPC4 agonist 177
COc1ccc(CCn2c(=N)c(C(=O)NCC3CCCO3)cc3c(=O)n4ccccc4nc32)cc1OC (centres undefined)	none
CCCc1cc(=O)oc2c(C)c(OCC(=O)N3C[C@H]4C[C@@H](C3)c3cccc(=O)n3C4)ccc12	none
O=C(CS(=O)(=O)c1ccc(F)cc1)Nc1nnc(-c2ccccc2Cl)o1	none
Cc1cc(Cl)cc(C)c1OCCCCCn1ccnc1	TRPC4 agonist 86
COc1ccc(/C=C/CN2CCCC(C(=O)c3ccc(OC)c(F)c3)C2)cc1 (centres undefined)	TRPC4 agonist 131
O=C(CCCCn1c(=O)c2ccccc2n(Cc2ccccc2F)c1=O)NC1CCN(Cc2ccccc2)CC1	TRPC4 potent 12
O=[N+]([O-])c1cccc(-c2nnc(C3CC3)o2)c1	TRPC4 block -6
COc1cc(/C=C/C(=O)OCC(=O)Nc2c(C)n(C)n(-c3ccccc3)c2=O)ccc1O	none
CCCN1CNC(=S)N(CC2CCCO2)C1 (centres undefined)	none
CCO[C@H]1OC(C(=O)N2CCCCCCC2)=C[C@@H](C)[C@@H]1CCCO	none
COC(=O)[C@@]12CCCCN1[C@H](c1ccc(-c3ccc(C(C)=O)cc3)cc1)[C@@H]1C(=O)N(C)C(=O)[C@@H]12	TRPC4 potent 43
Cc1nc2cc(C(=O)NCc3cccnc3)ccc2n1-c1ccc(F)cc1F	none
COc1ccccc1CNCC(c1ccccc1)c1ccccc1	TRPC4 block -6
CN(CCOc1ccc(Br)cc1)CC(O)c1ccccc1 (centres undefined)	TRPC4 agonist 149
COc1cc(N)ccc1NC(=O)c1cc2ccccc2o1	none
CC(=Nc1ccc(C)cc1)c1sc2ccccc2c1O	TRPC4 block -6
COc1c(Cl)cc(-c2noc(C)c2C(=O)NCCc2ccc(C)cc2)cc1Cl	none
Cc1cc(/C=N/NC(=O)c2cccc([N+](=O)[O-])c2)c(C)n1-c1ccc(Cl)cc1Cl	TRPC4 block -6
NC(=O)/C=C\C(=O)Nc1cccc(C(F)(F)F)c1	none
CCOC(=O)C1=C(C)N(C)C(=S)NC1c1ccc(Cl)cc1 (centres undefined)	TRPC4 block -6
Cc1ccc(S(=O)(=O)N2CCN(C(=O)c3cccs3)CC2)c(C)c1	TRPC4 potent 11
COC(=O)C(Cc1cccc(C)n1)(c1ccccc1)c1ccccc1	TRPC4 block -7
O=C(O)C1CCCCC1C(=O)NCCc1ccc(F)cc1 (centres undefined)	TRPC4 potent 10
Cc1nn(C(=O)c2cccc([N+](=O)[O-])c2)c(C)c1Sc1ccccc1	TRPC4 block -6
O=C1/C(=C/c2ccccc2Cl)SC(=S)N1CCCC(=O)N(CCO)c1ccccc1	TRPC4 block -6
Cc1c(C(=O)NC(=S)Nc2ccccc2N2CCCC2)cccc1[N+](=O)[O-]	TRPC4 potent 13
CC(=O)Nc1ccc(C(=O)N/C(=C\c2ccccc2)C(=O)Nc2cccc(C(=O)O)c2)cc1	none
CN1C(=O)NC(c2cccc([N+](=O)[O-])c2)C2=C1CCCC2=O (centres undefined)	none
CCOC(=O)C(C)Sc1nc2c(c(=O)[nH]c(=O)n2C)n1Cc1ccc(Cl)cc1 (centres undefined)	TRPC4 block -6
CCCCC(c1nnnn1CC1CCCO1)N1CCN(Cc2ccccc2)CC1 (centres undefined)	TRPC4 block -6, TRPC4 agonist 93
CCCCCCCNC(=O)C1(CC2CC(c3ccc(Cl)cc3)=NO2)CCN(C(=O)C2(C)CC2)CC1 (centres undefined)	none
O=C(CCCCn1c(=O)[nH]c2ccccc2c1=O)NC1CCN(Cc2ccccc2)CC1	TRPC4 agonist 86
Cc1oc(-c2cccc(Cl)c2)nc1CN1CCC(C(=O)NCc2ccco2)CC1	none
Cc1[nH]c2ccc(Br)cc2c(=O)c1CN1CCCCC1	TRPC4 potent 10
Cn1c(=O)cc(OCCCC(=O)NCCN2CCN(c3ccccc3F)CC2)c2ccccc21	none
CN[C@@H]1CC[C@H](c2ccc(Cl)c(Cl)c2)c2ccccc21	TRPC4 potent 14
O=c1cc(-c2ccccc2)c2cc(Cl)c(O)c(CN3CCOCC3)c2o1	none
CCCCCOc1ccc2oc(=O)c3c(c2c1)CCCN3C(=O)CN1CCCC(C(=O)OCC)C1 (centres undefined)	TRPC4 potent 33
CCN1CCN(c2ccc(S(=O)(=O)N3CCOCC3)cc2NC(=O)c2cc(Cl)nc3ccccc23)CC1	TRPC4 agonist 47
O=C1CCC(=O)N1c1ccc(NC2CCN(Cc3ccccc3)CC2)c([N+](=O)[O-])c1	TRPC4 agonist 83
Cc1cc2c(cc1C)N(Cc1ccc(Cl)cc1)C1=NCCCN12	TRPC4 potent 111
O=C(CNCC1CCCCC1)Nc1ccc(OC(F)(F)F)cc1	TRPC4 agonist 43
CCc1ccc(NC2=NCC(c3ccccc3)S2)cc1 (centres undefined)	TRPC4 potent 12
Cc1ccc(C)c2[nH]c(=O)c(CN(Cc3nnnn3C3CCCCC3)CC3CCCO3)cc12 (centres undefined)	TRPC4 block -6
COc1cccc(-c2nc(=S)c3c(n2Cc2ccco2)CCCC3)c1	none
CC(C)c1ccc(CN(C)CC(O)c2ccccc2)cc1 (centres undefined)	none
CCN(CC)S(=O)(=O)c1ccc2c(c1)N(CC(=O)N1CCCC1)C(=O)CO2	none
COc1ccc(N=Nc2ccc(O)c3ncccc23)cc1	none
Cc1cc(OCCCn2ccnc2)cc(C)c1Cl	TRPC4 agonist 104
CCOc1cc(CN2CCCC(C(=O)c3cccc(C(F)(F)F)c3)C2)ccc1O (centres undefined)	TRPC4 block -7
Cc1csc(/C(=N/OC(=O)c2ccco2)C(N)=O)n1	TRPC4 potent 10
O=C(CCN1CCN(c2ccccc2F)CC1)Nc1cccc(F)c1	none
Cc1c(N2C(=O)/C(=C/C3CC=CCC3)SC2=S)c(=O)n(-c2ccccc2)n1C (centres undefined)	none
COc1cc(NS(=O)(=O)c2ccc(NC(=O)CCC(=O)O)cc2)nc(OC)n1	TRPC4 potent 10
O=C(Nc1ccc(C(=O)N2CCCCC2)cc1)C1=CSCCO1	none
CSCCC(NS(=O)(=O)c1ccc2c(c1)c(=O)n(C)c(=O)n2C)C(=O)NC1CCN(Cc2ccccc2)CC1 (centres undefined)	TRPC4 agonist 90
O/N=C/c1ccccc1Oc1ccc(Cl)cc1	TRPC4 block -6
Nc1ccc(Br)c2c1C(=O)c1ccccc1C2=O	none
CCOC(=O)c1c(C)[nH]c(C(=O)CC(=O)OC)c1C	none
CCc1ccc2nc(N=C(N)N)nc(C)c2c1	TRPC4 block -8
Cc1ccc(S(=O)(=O)Nc2ccc(C(=O)N3CCOCC3)cc2)cc1	none
CCN1C(=O)[C@H]2[C@@H](c3ccc(-c4ccc(OC)cc4)cc3)N3CCC[C@@]3(C(=O)OC)[C@H]2C1=O	none
COc1ccc(NC(=O)CCNC(=O)Cn2ccc3ccccc3c2=O)cc1Cl	none
CCOc1ccc2nc(NS(=O)(=O)c3cccs3)sc2c1	none
